Test system: MS2 coat protein
Assay: apparent Kd, MS2 coat protein; higher = weaker binding; RNA-MaP array; FMN 200 µM where present
Procedure, shortened: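 The apparent Kd is reported as the median of filtered per-cluster binding-curve fits. To get these curves, designs transcribed by stalled E. coli RNA polymerase on Illumina sequencing-chip clusters were titrated with SNAP-549-labelled MS2 coat protein from 0.7 or 1.5 nM, doubling to 3 µM. Titrations were run without and then with constant ligand in 100 mM Tris-HCl pH 7.5, 80 mM KCl, 4 mM MgCl2, BSA, DTT, yeast tRNA and Tween-20, and green signal was normalised to red-channel RNA signal and control-cluster median Fmax.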

[1] = designed as: ON switch for flavin mononucleotide, no ligand
[2] = ligand present: flavin mononucleotide, designed as: ON switch for flavin mononucleotide
[3] = designed as: OFF switch for flavin mononucleotide, no ligand
[4] = ligand present: flavin mononucleotide, designed as: OFF switch for flavin mononucleotide

Sequence	apparent Kd [1] [nM]	apparent Kd [2] [nM]	apparent Kd [3] [nM]	apparent Kd [4] [nM]
UGAGUAGCGUAACAACGCACAUGAGGAUCACCCAUGUCUACACAGGAUAUGCGACGCUCCAGUUAGCAGAAGGGUGAACUCAAA	78.7	138	–	–
GGAUGACAAAGUCAUCCAAUUCGAACAUGAGGAUCACCCAUGUAGGAUAUGCUACACAAAGUGUAGCAGAAGGACAUGUGCCUU	–	–	30.7	183
AGAGGUCUCUGUGAUAACGGUACGAAGGAUAUGCAUGGAUGGGCCGAGACAUGAGGAUCACCCAUGUAGAAGGUCGAUGCGCGU	–	–	51	65.7
CGUGCACAUGUAGGAUAUGGUUAUCUAUGUCUAGUUACUAGACAUAGAUAACCAGAAGGACAUGAGGAUCACCCAUGUAGCACG	–	–	346	275
AAAAAGUGAGGAUAUACAUGAGAAAAAAAAAUGUAAAAAAAACAUGAGGAUCACCCAUGUAGAAGGCACAAAAA	–	–	49.7	82.7
GUCUUUUUACAGAAGGUGUUUAACAUGAGGAUCACCCAUGUACAAAAGGUUAAAUUUGAUAAUAACAAGGAUAUGUACUAAUCA	292	184	–	–
UUAUAUAUUAGAGGAUAUGUGUUCAUGUUACAUGAGGAUCACCCAUGUUUAUGUUGAUUGAUCUUACAGAAGGCUAUACAAUGA	–	–	20.1	19.9
AAUUAUUUGUAGAAGGAAGGAGAUUUUGUAUUCUUAGGAUAUACUAUUACAUGAGGAUCACCCAUGUUUGAAGGGUUGCAAUGU	–	–	47.5	59.8
GUCCGGCUGCCACAGGAUAUACGUGGAUCGACAUGAGGAUCACCCAUGUAUAUCCUAAUAAUUGCGUAGAAGGGUGGUCAGCCGG	1040	109	–	–
CAGUACGGAGGAUAUACAUGAGGAUCACCCAUGUGAGAAAUACUAGUGAGGUCGAUUAGUAGAAGGCUGUACUG	–	–	40.5	579
GUUAAUUAGUGAGGAUAUACAGUAUUUAAUACUGUAGAAGGCACAAUCCUCAAGACAUGAGGAUCACCCAUGUGAUAAUAAGCU	–	–	35.4	139
CUGUGAUGGAUCCAGAAUUACAACAUGAGGAUCACCCAUGUGCAGGAUAUCGGGUUGAUAGGCGCCGAGAAGGGUAUAGUCACG	–	–	132	132
CAUUAAUUCAUUAUAGUUAUUAUACAGGAUAUGUUACAUGAGGAUCACCCAUGUAUUCAUGGUAAACAGAAGGGUAAUUCAAGU	–	–	24.9	22.6
AAAAAUCCAGCGCAGGAUAUCGCAGGGUGCACAUGAGGAUCACCCAUGUGUACCCAAACACCCUGCGAGAAGGGCGUUGGAAAAAA	11.2	9.68	–	–
CGGGCGCGAGGAUAUACAUGAGGAUCACCCAUGUAGUGGGUUUGUUUCGGGCUUGCGUGUAGAAGGUGUGUUUG	–	–	217	172
GAUAGAGAGCAGGAUAUCUUGGGUAAGUAUCGUAGAGAAGGGCUCACAUGAGGAUCACCCAUGUGGUCCUAGAU	–	–	12.7	29.5
AGUGAUUGCUGUGUCAGUUCACAUGAGGAUCACCCAUGUAGCUAGGAUAUCCGCAGUUACUGCUAGGAGAAGGAGCAAGGUGGC	–	–	8.6	12.1
AAAAAAAAAACUCAGGAUAUAGAUUGUUGAACAUGAGGAUCACCCAUGUAGUGAAAAGCGAAAAACUAGAAGGGAGGAAAAAAAAA	82.5	46	–	–
GGAUUACAUGAGGAUCACCCAUGUGAGGAUAUCGAUGUCCAGUAGGGCGUGCGGGACUCGAGAAGGCACUUGGA	–	–	47.5	177
CAGGUUAGAGGAUAUACGUAGGUACAGAUCUGUGUGUUCCUACAUGAGGAUCACCCAUGUAGAAGGCUAUCCUG	–	–	69.8	208
AAGUUGUCAGGAUAUCGUUAAUUUAGUUGUUUGUAUUAGUUCGAGAAGGGACAUGAGGAUCACCCAUGUUUGAA	–	–	32.5	40.5
UGCCUGAGUCGAGGAUAUUAUGGAUCCUUUAAUACAUGAGGAUCACCCAUGUAAUUAAUUAUACAUGAGAAGGCGACUCAGGCU	88.8	12.5	–	–
AAAACGGUAGGAUAUACAUGAGGAUCACCCAUGUUAAAUUUAAAAAUAAAAUUAAAAUGUAGAAGGACCAAAAA	–	–	32	32.3
AGUAAGAUGCAGAAGGUGUUAGCUAGAGCUACGACAUGAGGAUCACCCAUGUAAAACCGCCCGUACAAGGAUAUGCAUCUUACA	6.12	5.54	–	–
CGCAAGUCAGGAUAUUCGACUGGUAAAUCUGUGGAUCAGUAGGAGAAGGGACAUGAGGAUCACCCAUGUUUGUA	–	–	29.5	35.9
AAUUAAUUAAUUAAUUCCUGCAUACAUGAGGAUCACCCAUGUAAGGAUAUCGUCAGGAAUACUGACGAGAAGGUACAUAGCAGG	–	–	15.7	21.6
UGUUGUAUUACAGGAUAUCUAUUAGUUUUAUUUAGAGAAGGGUAUUCACAUGAGGAUCACCCAUGUAUAUACGAGGAAGUUGUG	57.8	60.3	–	–
AAUUAUAUGUAGAAGGUACAGACUUAUGAGUAGUAAGGAUAUACAAAAUUAUUAAUUCUCAAGUUACAUGAGGAUCACCCAUGU	11.6	8.33	–	–
